Assay results taken from ChEMBL document CHEMBL3102822, “Synthesis, biological evaluation and molecular docking studies of benzyloxyacetohydroxamic acids as LpxC inhibitors” (Bioorg Med Chem, 2014).
The source made the active and inactive calls. No cut-off for these calls is given here.

Columns and labels:
[1] = tested on: Escherichia coli; test: Antimicrobial activity against Escherichia coli D22 at 10 mM after overnight incubation by agar disc diffusion method; type: functional; conditions: read-out: DIZ
How it was run: (§1)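 Strains grown overnight in LB broth at 37 °C, 200 rpm; 150 µL overnight suspension spread on LB agar. 15 µL of compound (10 mM stock in DMSO) applied to 6 mm filter paper discs; DMSO negative and CHIR-090 positive controls. Plates incubated overnight at 37 °C; zone of inhibition diameter measured, mean ± SD of three independent experiments.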

[2] = molecular target: T1, UDP-3-O-acyl-N-acetylglucosamine deacetylase (Escherichia coli K-12, UniProt P0A725); test: Inhibition of Escherichia coli LpxC using UDP-3-O-[(R)-3-hydroxymyristoyl]-N-acetylglucosamine as substrate incubated for 30 mins prior to enzyme addition by fluorescence assay
T1 sequence (P0A725 whole entry): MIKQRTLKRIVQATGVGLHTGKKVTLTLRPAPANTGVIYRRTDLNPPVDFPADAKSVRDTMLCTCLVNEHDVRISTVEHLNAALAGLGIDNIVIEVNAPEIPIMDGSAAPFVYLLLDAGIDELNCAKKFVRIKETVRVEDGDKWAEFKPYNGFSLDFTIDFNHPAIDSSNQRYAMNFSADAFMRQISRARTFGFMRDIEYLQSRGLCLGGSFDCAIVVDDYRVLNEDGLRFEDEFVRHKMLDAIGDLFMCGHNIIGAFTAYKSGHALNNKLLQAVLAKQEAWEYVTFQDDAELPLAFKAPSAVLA

[3] = molecular target: T2, UDP-3-O-acyl-N-acetylglucosamine deacetylase (Escherichia coli K-12) (UniProt P0A725); test: Inhibition of Escherichia coli LpxC using UDP-3-O-[(R)-3-hydroxymyristoyl]-N-acetylglucosamine as substrate up to 200 uM incubated for 30 mins prior to enzyme addition by fluorescence assay
T2 sequence (whole entry): T1 sequence (P0A725 whole entry)
How it was run: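 Purified E. coli LpxC (stored in 50 mM Bis/Tris pH 6.0, 150 mM NaCl). 40 mM MES pH 6.0 with 25 µM substrate, 80 µM DTT, 0.02% Brij 35; inhibitors in DMSO, 0.2 nM–200 µM, 30 min at 37 °C shaking before adding 500 ng enzyme. Stopped with NaOH, neutralized with acetic acid; product derivatized with o-phthaldialdehyde-2-mercaptoethanol in borax, fluorescence ex 340/em 460 nm. IC50 converted to Ki by Cheng-Prusoff (KM 4 µM); mean ± SD, n=3.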

[4] = tested on: Escherichia coli; test: Antimicrobial activity against Escherichia coli BL21(DE3) at 10 mM after overnight incubation by agar disc diffusion method; type: functional; conditions: read-out: DIZ; how it was run: as §1

| Structure (SMILES) | zone of inhibition at 10000 µM [1] [mm] | IC50 [2] [µM] | inhibition [3] | zone of inhibition at 10000 µM [4] [mm] | Ki [2] [µM] |
| --- | --- | --- | --- | --- | --- |
| O=C(CO[C@H](CO)c1ccc(Br)cc1)NO | < 6 | > 200 | inactive | < 6 |  |
| C[Si](C)(C)C#Cc1ccc([C@H](CO)OCC(=O)NO)cc1 | 7.2 | > 200 |  | 7.1 |  |
| O=C(CO[C@@H](CO)c1ccc(Br)cc1)NO | < 6 | > 200 |  | < 6 |  |
| O=C(CO[C@@H](CO)c1ccc(C#Cc2ccccc2)cc1)NO | 13 | 31.6 |  | 9.1 | 4.4 |
| O=C(COCc1ccc(C#Cc2ccccc2)cc1)NO | 13.2 | > 200 |  | 10.6 |  |
| O=C(NO)[C@H]1O[C@@H](c2ccc(C#Cc3ccc(CN4CCOCC4)cc3)cc2)[C@@H](O)[C@H]1O | 13.1 | > 200 |  | < 6 |  |
| O=C(CO[C@H](CO)c1ccc(C#Cc2ccc(CN3CCOCC3)cc2)cc1)NO | 21.2 | 0.69 |  | 13.4 | 0.095 |
| O=C(COCc1ccc(C#Cc2ccc(CN3CCOCC3)cc2)cc1)NO | 20.3 | 10.5 |  | 16.5 | 1.45 |
| C[C@@H](O)[C@H](NC(=O)c1ccc(C#Cc2ccc(CN3CCOCC3)cc2)cc1)C(=O)NO | 30.3 |  |  | 24.6 |  |
| C#Cc1ccc([C@@H](CO)OCC(=O)NO)cc1 | < 6 | > 200 | inactive | < 6 |  |
| C#Cc1ccc([C@H](CO)OCC(=O)NO)cc1 | < 6 | > 200 |  | < 6 |  |
| O=C(CO[C@H](CO)c1ccc(C#Cc2ccccc2)cc1)NO | 20.5 | 0.48 |  | 9.5 | 0.066 |
| O=C(CO[C@H](CO)c1ccccc1)NO | < 6 | > 200 |  | < 6 |  |
| O=C(CO[C@@H](CO)c1ccccc1)NO | < 6 | > 200 |  | < 6 |  |
| O=C(NO)[C@H](CO)O[C@H](CO)c1ccc(C#Cc2ccc(CN3CCOCC3)cc2)cc1 | 20.8 | 2.6 |  | 9 | 0.358 |
| C[Si](C)(C)C#Cc1ccc([C@@H](CO)OCC(=O)NO)cc1 | 7.5 | > 200 | inactive | < 6 |  |
| O=C(CO[C@@H](CO)c1ccc(C#Cc2ccc(CN3CCOCC3)cc2)cc1)NO | 12.3 | 198 |  | 8.7 | 27.3 |
